In ChEMBL document CHEMBL1122807, “2-Substituted thiazolidine-4(R)-carboxylic acids as prodrugs of L-cysteine. Protection of mice against acetaminophen hepatotoxicity” (1984):

Key:
[1] = system: Mus musculus; experiment: Compound was evaluated for its protective activity against acetaminophen (750 mg ([…]) /kg) toxicity, given intraperitoneally in mice and the number of animals with liver necrosis was determined after 2 hr; assay type: functional
Outline: (§1)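 Overnight-fasted (16 h) Swiss-Webster mice received acetaminophen 750 mg/kg ip, then test agent 2.45 mmol/kg ip 0.5 h later. Agents were made at 15 mg/mL in sterile 0.1 N NaHCO3 (one in sterile water), pH 6.5–7.5, and used within 1 h. Liver sections from the first 18 animals per agent were coded and graded 0 to 4+ blind. Results pooled from ≥3 replicate experiments.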

[2] = system: Mus musculus; experiment: Compound was evaluated for its protective activity against acetaminophen (750 mg ([…]) /kg) toxicity, given intraperitoneally in mice and the number of animals with liver necrosis was determined after 0h; assay type: functional
[3] = system: Mus musculus; experiment: Compound was evaluated for its protective activity against acetaminophen (750 mg ([…]) /kg) toxicity, given intraperitoneally in mice and the number of animals with liver necrosis was determined
[4] = system: Mus musculus; experiment: Compound was evaluated for its protective activity against acetaminophen (750 mg ([…]) /kg) toxicity, given intraperitoneally in mice and the number of animals with liver necrosis was determined after 3h; assay type: functional; outline: as §1
[5] = system: Mus musculus; experiment: Compound was evaluated for its protective activity against acetaminophen (750 mg ([…]) /kg) toxicity, given intraperitoneally in mice and the survival of the mice was determined at 48 h; 23/26; assay type: functional
Outline: (§2)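 Swiss-Webster mice were fasted overnight (16 h) before use. Test compound, made up as a 15 mg/mL solution in sterile 0.1 N NaHCO3 (pH 6.5–7.5) and used within 1 h of preparation, was given at 2.45 mmol/kg ip 0.5 h after acetaminophen ip. Survivors were counted at 48 h. Counts are cumulative over at least three replicate experiments run at different times.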

[6] = system: Mus musculus; experiment: Compound was evaluated for its protective activity against acetaminophen (750 mg ([…]) /kg), given intraperitoneally) in mice and the number of animals with liver necrosis was determined after 3h; assay type: functional; outline: as §1
[7] = system: Mus musculus; experiment: Compound was evaluated for its protective activity against acetaminophen (750 mg ([…]) /kg) toxicity, given intraperitoneally in mice and the survival of the mice was determined at 48 h; 0/18; assay type: functional; outline: as §2
[8] = system: Mus musculus; experiment: Compound was evaluated for its protective activity against acetaminophen (750 mg ([…]) /kg) toxicity, given intraperitoneally in mice and the number of animals with liver necrosis was determined after 1 hr; assay type: functional
[9] = system: Mus musculus; experiment: Compound was evaluated for its protective activity against acetaminophen (750 mg ([…]) /kg) toxicity, given intraperitoneally in mice and the survival of the mice was determined at 48 h; 13/24; assay type: functional; outline: as §2
[10] = organism: Mus musculus; experiment: Compound was evaluated for the excretion of 14CO2 (carbon dioxide) in expired air of mice and the activity was determined as percent of dose excreted as 14CO2 at following time intervals - 4-8h; assay type: functional
Outline: (§3)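 Mice were dosed with thiazolidine carrying 14C at ring C-2 and the methyl carbon. Expired 14CO2 was trapped, and the trap was changed at 4, 8, 12, 16 and 24 h. Aliquots were counted by liquid scintillation against an aqueous Na2 14CO3 standard and expressed as percent of dose. The experiment was repeated in a second mouse (24 g, 2.57 mmol/kg).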

[11] = organism: Mus musculus; experiment: Compound was evaluated for the excretion of 14CO2 (carbon dioxide) in expired air of mice and the activity was determined as percent of dose excreted as 14CO2 at following time intervals - 8-12h; assay type: functional; outline: as §3
[12] = organism: Mus musculus; experiment: Compound was evaluated for the excretion of 14CO2 (carbon dioxide) in expired air of mice and the activity was determined as percent of dose excreted as 14CO2 at following time intervals - 0-4 hr; assay type: functional; outline: as §3
[13] = organism: Mus musculus; experiment: Compound was evaluated for the excretion of 14CO2 (carbon dioxide) in expired air of mice and the activity was determined as percent of dose excreted as 14CO2 at following time intervals - 16-24h; assay type: functional; outline: as §3
[14] = organism: Mus musculus; experiment: Compound was evaluated for the excretion of 14CO2 (carbon dioxide) in expired air of mice and the activity was determined as percent of dose excreted as 14CO2 at following time intervals - 12-16 h; assay type: functional; outline: as §3
[15] = system: Mus musculus; experiment: Compound was evaluated for its protective activity against acetaminophen (750 mg ([…]) /kg) toxicity, given intraperitoneally in mice and the survival of the mice was determined at 48 h; 28/30; assay type: functional
[16] = system: Mus musculus; experiment: Compound was evaluated for its protective activity against acetaminophen (750 mg ([…]) /kg) toxicity, given intraperitoneally in mice and the survival of the mice was determined at 48 h; 30/30; assay type: functional; outline: as §2
[17] = system: Mus musculus; experiment: Compound was evaluated for its protective activity against acetaminophen (750 mg ([…]) /kg) toxicity, given intraperitoneally in mice and the survival of the mice was determined at 48 h; 24/24; assay type: functional; outline: as §2
[18] = system: Mus musculus; experiment: Compound was evaluated for its protective activity against acetaminophen (750 mg ([…]) /kg) toxicity, given intraperitoneally in mice and the survival of the mice was determined at 48 h; 17/17; assay type: functional
[19] = system: Mus musculus; experiment: Compound was evaluated for its protective activity against acetaminophen (750 mg ([…]) /kg) toxicity, given intraperitoneally in mice and the survival of the mice was determined at 48 h; 19/24; assay type: functional; outline: as §2

| SMILES | No. of animals with liver necrosis [1] | No. of animals with liver necrosis [2] | No. of animals with liver necrosis [3] | No. of animals with liver necrosis [4] | No. of animals with liver necrosis [8] | also measured |
| --- | --- | --- | --- | --- | --- | --- |
| O=C(O)[C@@H]1CSC(c2ccccc2)N1 (some centres undefined) | 3 | 7 | 2 | 6 | – | Survival [5]: 23 |
| CC1N[C@@H](C(=O)O)CS1 (some centres undefined) | – | – | 17 | – | – | No. of animals with liver necrosis [6]: 1; Survival [7]: 0 |
| O=C(O)[C@@H]1CSC(c2ccncc2)N1 (some centres undefined) | 1 | 2 | 6 | 5 | 4 | Survival [9]: 13 |
| CC1N[C@H](C(=O)O)CS1 (some centres undefined) | – | 17 | 1 | – | – | Of dose excreted [10]: 7%; Of dose excreted [11]: 4.3%; Of dose excreted [12]: 61.9%; Of dose excreted [13]: 3.7%; Of dose excreted [14]: 2.9%; Survival [15]: 28 |
| CCCC1N[C@H](C(=O)O)CS1 (some centres undefined) | 1 | 9 | 2 | – | 6 | Survival [16]: 30 |
| CCCCCC1N[C@H](C(=O)O)CS1 (some centres undefined) | – | 16 | – | – | 2 | Survival [17]: 24 |
| CC(=O)N[C@@H](CS)C(=O)O [ACETYLCYSTEINE] | – | 15 | – | – | 2 | Survival [18]: 17 |
| CCC1N[C@H](C(=O)O)CS1 (some centres undefined) | 3 | 3 | 6 | 3 | 3 | Survival [19]: 19 |
